Rpn11 block: Rpn11 (human) deubiquitinase inhibition | AID 588493 | human 26S proteasome, Ub4-pepOG fluorescence polarization; 20S core pre-blocked with epoxomicin | inhibition, % at 20 µM | actives 0.59% (n = 360,000);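 active means inhibition at 20 µM, scaled to each plate's controls, above about 33%, limit read from the data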
DNMT1 inh: inhibitors of human DNMT1 | P26358 | DNMT1 molecular beacon, Hinp1I cleavage, fluorescence | inhibition (reported as % activation of signal), % at 10 µM | actives 0.83% (n = 360,000) | AID 588458
MT1-MMP act inh: inhibitors of human MT1-MMP activation; P50281; HT1080 RFP-PRO-GFP cells, GFP/RFP ratio fluorescence, overnight; percent of plate control window, DMSO zero; GFP/RFP ratio change, % at 20 µM; actives 0.061% (n = 360,000); AID 651647;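 active means GFP/RFP ratio change of at least 30% with cell ATP level not reduced by more than half and red fluorescence within 50% of control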
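Assay system: HT1080 RFP-PRO-GFP cells | Dosing: 20 µM single dose, 1% DMSO | Incubation: Cells overnight before dosing, compound overnight, 37 °C, 5% CO2 | Evaluation: GFP/RFP fluorescence ratio | Control set: DMSO-only wells and HT1080 RFP-L50D-GFP cell wells as references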
CSN inh: blocks human CSN-mediated cullin deneddylation; actives 0.38% (n = 360,000); Purified CSN, SCF-Nedd8-OG deneddylation, fluorescence polarization; Q92905; inhibition, % at 12.5 µM;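 active means pattern-corrected inhibition above about 35%, with an unprinted fluorescence ratio check between 0.5 and 1.5, limit read from the data, passing the limit was not always enough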
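Assay system: HEK293T-derived human Csn5 enzyme; quantity: 0.24 nM enzyme; medium: Tris/NaCl/DTT buffer, pH 7.5; also added: substrate SCFSkp2-Nedd8OG, 10 nM; doses: 12.5 µM compound; schedule: 90 min reaction at room temperature; signal: FP; read-out: % inhibition of substrate cleavage by Csn5; benchmarks: substrate-only high control, full reaction low control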
SUMO1 PPI mod: modulators of human SUMO1-mediated protein-protein interactions. AID 602429. P63165. inhibition, % at 20 µM. SUMO1 binding to a labelled peptide, TR-FRET, 1 h. actives 0.33% (n = 360,000); in the data active means inhibition above about 37%
SKN-1 block: blocks SKN-1 activity in C. elegans. AID 624304. inhibition, % at 21.8 µM. C. elegans VP596 Pgst-4::GFP/RFP ratio, acrylamide-induced, 24 h. actives 0.49% (n = 360,000);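 active means interference check ratio from 0.5 to 1.5 plus GFP to RFP signal ratio inhibition reaching or exceeding a fixed threshold, cut at about 30% in these data, passing the limit was not always enough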
Rpn11 inh conf: Rpn11 inhibition confirmation, single concentration | shares compounds with Rpn11 block | actives 29% (n = 1,900) | inhibition, % at 20 µM | purified human 26S proteasome, Ub4-pepOG fluorescence polarization; proteasome pretreated with epoxomicin; in the data active means inhibition above about 40%
MMP-2 counter-1: MMP-2 (human) inhibition counter-screen; shares compounds with Rpn11 block; AID 602330; inhibition, % at 20 µM; recombinant MMP-2, FRET peptide cleavage fluorescence; actives 4% (n = 1,900); in the data active means inhibition above about 40%;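 further: human MMP-2 activated beforehand with APMA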
Thrombin inh: counter-screen for RPN11 inhibitors: inhibition of bovine thrombin. bovine thrombin cleavage of Ub4-pepOG, fluorescence polarization. shares compounds with Rpn11 block. inhibition, % at 20 µM. actives 13% (n = 1,900);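 active means mean inhibition at least 40% at 20 µM, or signal 3 deviations below plate average, so some actives read negative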
Target sequence (P00735 whole entry, looked up): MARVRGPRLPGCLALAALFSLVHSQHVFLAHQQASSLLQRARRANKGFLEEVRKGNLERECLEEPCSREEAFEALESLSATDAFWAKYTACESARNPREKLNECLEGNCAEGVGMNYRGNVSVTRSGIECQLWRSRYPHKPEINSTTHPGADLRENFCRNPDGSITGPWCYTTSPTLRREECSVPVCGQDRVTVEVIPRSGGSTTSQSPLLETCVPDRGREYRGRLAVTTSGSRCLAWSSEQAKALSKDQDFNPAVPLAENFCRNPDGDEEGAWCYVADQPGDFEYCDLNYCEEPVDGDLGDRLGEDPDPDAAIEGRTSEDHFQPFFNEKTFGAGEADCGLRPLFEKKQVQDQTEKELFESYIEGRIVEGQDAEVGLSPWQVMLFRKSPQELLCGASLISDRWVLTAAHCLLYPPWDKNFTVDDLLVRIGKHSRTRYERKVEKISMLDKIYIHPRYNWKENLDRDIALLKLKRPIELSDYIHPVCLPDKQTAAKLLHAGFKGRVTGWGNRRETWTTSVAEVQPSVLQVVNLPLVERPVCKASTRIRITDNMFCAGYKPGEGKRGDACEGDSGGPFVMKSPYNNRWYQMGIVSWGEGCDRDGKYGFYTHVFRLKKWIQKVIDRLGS
MT1-MMP act val: validation of inhibitors of human MT1-MMP activation | shares compounds with MT1-MMP act inh | HT1080 RFP-PRO-GFP cells, GFP and RFP fluorescence ratio, overnight | inhibition, % at 20 µM | actives 10% (n = 200) | AID 652235;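 active means inhibition of at least 50% in the primary cell screen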
CSN deneddyl val: Csn5 (human) deneddylation inhibition, single-concentration validation; shares compounds with CSN inh; Csn5 deneddylation of SCF-Nedd8OG, fluorescence polarization, 90 min; inhibition, % at 16.6 µM; actives 62% (n = 540)
MMP-2 counter-2: blocks human MMP-2 in a CSN deneddylation counter-screen; shares compounds with CSN inh; recombinant MMP-2, FRET substrate fluorescence, 60 min; inhibition, % at 16.6 µM; actives 33% (n = 540);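 active means corrected plate-normalized z-score of 5 or more, or -5 or less, or inhibition of 15% or more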
Thrombin counter: counter-screen for CSN deneddylation inhibitors: bovine thrombin inhibition; shares compounds with CSN inh; bovine thrombin cleavage of Ub4-pepOG, fluorescence polarization; inhibition, % at 16.6 µM; actives 49% (n = 540); AID 720656;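 active means inhibition at or above a set limit, with a fluorescence interference ratio between 0.5 and a set maximum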
Large screens that a line does not name were inactive (follow-up assays come after a bar, where shown). This is a sample that favours compounds with a hit; in the whole collection about 2.3% have one here. Unless noted, no stated cut-off is given here; in the data, active means inhibition above about 50%; inactive means the rest.

Nc1nc2c(c(=O)[nH]1)CN(Cc1ccccc1)CC2	none
CCc1nnc(NC(=O)c2ccc(-c3ccc(C(C)=O)cc3)o2)s1	none
COc1ccccc1C(=O)CSc1n[nH]c(N)n1	none
Cc1ccc2c(c1)S/C(=C/c1ccc[n+](C)c1)N2CCO	none
Cc1cc(N2CCN(C)CC2)nc(-c2ccccc2O)n1	none
COc1ccc(/C=C2\C(=O)NC(=S)N2C(=O)c2ccc(F)cc2)cc1	Rpn11 block active, CSN inh 65.0 | Rpn11 inh conf active | MMP-2 counter-1 inactive | Thrombin inh active | MMP-2 counter-2 -38.4 | Thrombin counter inactive
OC[C@@H]1CN(Cc2ccc3c(c2)OCO3)C[C@H](n2cnc3c(NC4CCCC4)ncnc32)O1	none
COc1ccc(C(=O)Nc2ccc3ccccc3c2)cc1OC	none
CCCCN(C)c1c(C)nc2ccc(C(=O)NCCOc3ccc(OC)cc3)cn12	none
CC(C)C(=O)Nc1ccc(-c2nc3cccnc3o2)cc1	none
COc1ccc(-c2csc(C(C)(O)c3cccc(F)c3)n2)cn1 (stereo not drawn)	none
CC1(C)Cc2c(sc(NC(=O)COc3cccc4ccccc34)c2C#N)C(C)(C)N1	Rpn11 block 53.9, CSN inh 101.4 | Rpn11 inh conf inactive | MMP-2 counter-1 inactive | Thrombin inh inactive | CSN deneddyl val inactive | MMP-2 counter-2 inactive | Thrombin counter inactive
O=C(CN1C(=O)/C(=C/c2ccco2)SC1=S)Nc1ccc(C(=O)O)c(O)c1	Rpn11 block 91.1, DNMT1 inh 94.8, CSN inh 61.3, SUMO1 PPI mod 77.5 | Rpn11 inh conf 42.7 | MMP-2 counter-1 inactive | Thrombin inh inactive | CSN deneddyl val 54.3 | MMP-2 counter-2 17.9 | Thrombin counter 30.1
CCOC(=O)CC(NS(=O)(=O)c1ccc(OC)c(OC)c1)c1cccc([N+](=O)[O-])c1 (stereo not drawn)	none
CN(C)/C=C/c1oc2ccc(O)cc2c1[N+](=O)[O-]	MT1-MMP act inh 58.3 | MT1-MMP act val 50.6
Cc1cc(/C=C2\SC(=S)NC2=O)c(C)n1-c1ccccc1	Rpn11 block 109.1, CSN inh 39.8 | Rpn11 inh conf 76.6 | MMP-2 counter-1 inactive | Thrombin inh 59.7 | CSN deneddyl val 61.4 | MMP-2 counter-2 22.8 | Thrombin counter 30.9
O=S(=O)(O)c1cc(O)c(N=Nc2ccc(O)cc2O)c2ccccc12	DNMT1 inh 55.0, MT1-MMP act inh 64.4, SUMO1 PPI mod 43.7 | MT1-MMP act val 50.1

Compound activity from PubChem.
